Experimental data taken from ChEMBL document CHEMBL1155909, “Discovery and stereoselective synthesis of the novel isochroman neurokinin-1 receptor antagonist 'CJ-17,493'” (Bioorg Med Chem, 2008).
pIC50, pKi: −log10 of the molar value.

Columns and labels:
[1] = Volume of distribution at steady state in dog at 1 mg/kg, iv; assay type: ADME, organism-based, Canis lupus familiaris; design: dose 1 mg/kg, route intravenous; details: in vivo, read-out: Vdss
Outline: (§1)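 Dogs received 1 mg/kg iv. Plasma clearance, steady-state volume of distribution and half-life were derived.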

[2] = biological target: Sodium channel protein type 2 subunit alpha (Rattus norvegicus, UniProt P04775); experiment: Displacement of [3H]batrachotoxinin from rat sodium channel type 2A subunit expressed in CHO-CNa2A cells […]; assay type: cell-based
[3] = Displacement of [3H]desmethoxyverapamil from L-type calcium channel
Substance-P receptor = Substance-P receptor (Homo sapiens, UniProt P25103); experiment: Displacement of [3H]SP from NK1 receptor in human IM9 cells
[4] = Clearance in dog at 1 mg/kg, iv; assay type: ADME, organism-based, Canis lupus familiaris; design: dose 1 mg/kg, route intravenous; details: in vivo; outline: as §1
[5] = Half life in dog at 1 mg/kg, iv; assay type: ADME, organism-based, Canis lupus familiaris; design: dose 1 mg/kg, route intravenous; details: in vivo; outline: as §1
Mustela putorius furo [6] = experiment: Antiemetic activity against cisplatin-induced emesis in sc dosed ferrets; assay type: functional, organism-based
Outline: (§2)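 Ferrets were given the test compound sc 30 min before cisplatin (10 mg/kg, ip). Retching and vomiting/gagging episodes were counted against vehicle control. Groups were n = 4–5, data are mean ± SEM, and Student's t-test was used. Results are given as ED90 (mg/kg, sc) or as % inhibition at the stated dose.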

[7] = Clearance in rat at 0.3 mg/kg, iv; assay type: ADME, organism-based; design: dose 0.3 mg/kg, route intravenous; details: in vivo
Outline: (§3)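 Rats received 0.3 mg/kg iv. Plasma clearance, steady-state volume of distribution and half-life were derived from plasma levels.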

[8] = Volume of distribution at steady state in rat at 0.3 mg/kg, iv; assay type: ADME, organism-based; design: dose 0.3 mg/kg, route intravenous; details: in vivo, read-out: Vdss; outline: as §3
[9] = Half life in rat at 0.3 mg/kg, iv; assay type: ADME, organism-based; design: dose 0.3 mg/kg, route intravenous; details: in vivo; outline: as §3
Gerbillinae [10] = experiment: Inhibition of [Sar9, Met(O2)11]SP-induced foot tapping in sc dosed gerbil
Gerbillinae [11] = experiment: Inhibition of [Sar9, Met(O2)11]SP-induced foot tapping in gerbil at 1 mg/kg, sc relative to CP-122721; details: for inhibition in vivo at 1 mg/kg / inhibition (INH): route subcutaneous, dose 1 mg/kg
Gerbillinae [12] = experiment: Inhibition of [Sar9, Met(O2)11]SP-induced foot tapping in gerbil at 0.1 mg/kg, sc relative to CP-122721; details: for inhibition in vivo at 0.1 mg/kg / inhibition (INH): route subcutaneous, dose 0.1 mg/kg
CYP2D6 = CYP2D6 (Homo sapiens, UniProt P10635); experiment: (§4) Inhibition of human CYP2D6 at 5 uM; assay type: ADME
Liver microsomes = experiment: Metabolic stability in human liver microsome assessed as ratio of half life between CYP2D6-deficient microsome and CYP2D6-deficient microsome with addition of exogenous CYP2D6; assay type: ADME
Outline: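 Half-lives were measured in CYP2D6-deficient human liver microsomes with and without added exogenous CYP2D6. The value is the ratio of the half-life without CYP2D6 to the half-life with it.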

Cytochrome P450 2D6 [13] = biological target: T1, Cytochrome P450 2D6 (Homo sapiens, UniProt P10635); experiment: as §4; assay type: ADME; details: 5 µM
[14] = Oral bioavailability in rat at 1 to 30 mg/kg; assay type: ADME, organism-based; details: in vivo
Outline: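 Rats received 1–30 mg/kg orally as the hydrochloride salt dissolved in water. Oral bioavailability was determined against iv data.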

Cytochrome P450 2D6 [15] = biological target: T1, Cytochrome P450 2D6; experiment: Binding affinity to human CYP2D6 using bufuralol as substrate; assay type: ADME
Mustela putorius furo [16] = experiment: Antiemetic activity against cisplatin-induced emesis in ferrets at 0.1 mg/kg, sc; assay type: functional; details: route subcutaneous; outline: as §2
[17] = Mustela putorius, sc, read-out: ED90

T1 sequence (P10635 whole entry): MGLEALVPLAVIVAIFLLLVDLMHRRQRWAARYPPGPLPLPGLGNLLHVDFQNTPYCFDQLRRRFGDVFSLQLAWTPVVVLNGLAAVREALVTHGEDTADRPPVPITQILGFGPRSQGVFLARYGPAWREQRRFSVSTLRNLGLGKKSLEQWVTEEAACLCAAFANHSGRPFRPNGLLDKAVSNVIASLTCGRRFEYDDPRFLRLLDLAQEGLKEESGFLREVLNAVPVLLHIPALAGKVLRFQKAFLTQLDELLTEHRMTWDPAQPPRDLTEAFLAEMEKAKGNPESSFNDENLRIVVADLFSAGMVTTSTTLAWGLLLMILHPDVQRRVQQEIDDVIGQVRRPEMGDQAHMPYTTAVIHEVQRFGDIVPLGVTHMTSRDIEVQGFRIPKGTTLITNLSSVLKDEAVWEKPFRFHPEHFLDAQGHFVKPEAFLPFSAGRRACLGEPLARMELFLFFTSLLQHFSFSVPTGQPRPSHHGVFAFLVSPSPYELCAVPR
Sequence of CYP2D6 (P10635 whole entry): as above
Sequence of Substance-P receptor (P25103 whole entry): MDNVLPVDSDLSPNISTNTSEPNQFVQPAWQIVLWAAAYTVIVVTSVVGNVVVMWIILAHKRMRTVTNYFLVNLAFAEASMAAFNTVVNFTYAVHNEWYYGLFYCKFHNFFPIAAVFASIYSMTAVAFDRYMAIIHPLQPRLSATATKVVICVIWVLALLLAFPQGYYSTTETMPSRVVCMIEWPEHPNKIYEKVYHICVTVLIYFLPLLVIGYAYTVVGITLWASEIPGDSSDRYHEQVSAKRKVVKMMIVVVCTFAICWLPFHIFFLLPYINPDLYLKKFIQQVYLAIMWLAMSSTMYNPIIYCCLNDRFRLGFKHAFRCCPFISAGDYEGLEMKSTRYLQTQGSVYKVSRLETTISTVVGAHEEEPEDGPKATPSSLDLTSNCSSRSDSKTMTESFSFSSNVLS
Sequence of Sodium channel protein type 2 subunit alpha (P04775 whole entry): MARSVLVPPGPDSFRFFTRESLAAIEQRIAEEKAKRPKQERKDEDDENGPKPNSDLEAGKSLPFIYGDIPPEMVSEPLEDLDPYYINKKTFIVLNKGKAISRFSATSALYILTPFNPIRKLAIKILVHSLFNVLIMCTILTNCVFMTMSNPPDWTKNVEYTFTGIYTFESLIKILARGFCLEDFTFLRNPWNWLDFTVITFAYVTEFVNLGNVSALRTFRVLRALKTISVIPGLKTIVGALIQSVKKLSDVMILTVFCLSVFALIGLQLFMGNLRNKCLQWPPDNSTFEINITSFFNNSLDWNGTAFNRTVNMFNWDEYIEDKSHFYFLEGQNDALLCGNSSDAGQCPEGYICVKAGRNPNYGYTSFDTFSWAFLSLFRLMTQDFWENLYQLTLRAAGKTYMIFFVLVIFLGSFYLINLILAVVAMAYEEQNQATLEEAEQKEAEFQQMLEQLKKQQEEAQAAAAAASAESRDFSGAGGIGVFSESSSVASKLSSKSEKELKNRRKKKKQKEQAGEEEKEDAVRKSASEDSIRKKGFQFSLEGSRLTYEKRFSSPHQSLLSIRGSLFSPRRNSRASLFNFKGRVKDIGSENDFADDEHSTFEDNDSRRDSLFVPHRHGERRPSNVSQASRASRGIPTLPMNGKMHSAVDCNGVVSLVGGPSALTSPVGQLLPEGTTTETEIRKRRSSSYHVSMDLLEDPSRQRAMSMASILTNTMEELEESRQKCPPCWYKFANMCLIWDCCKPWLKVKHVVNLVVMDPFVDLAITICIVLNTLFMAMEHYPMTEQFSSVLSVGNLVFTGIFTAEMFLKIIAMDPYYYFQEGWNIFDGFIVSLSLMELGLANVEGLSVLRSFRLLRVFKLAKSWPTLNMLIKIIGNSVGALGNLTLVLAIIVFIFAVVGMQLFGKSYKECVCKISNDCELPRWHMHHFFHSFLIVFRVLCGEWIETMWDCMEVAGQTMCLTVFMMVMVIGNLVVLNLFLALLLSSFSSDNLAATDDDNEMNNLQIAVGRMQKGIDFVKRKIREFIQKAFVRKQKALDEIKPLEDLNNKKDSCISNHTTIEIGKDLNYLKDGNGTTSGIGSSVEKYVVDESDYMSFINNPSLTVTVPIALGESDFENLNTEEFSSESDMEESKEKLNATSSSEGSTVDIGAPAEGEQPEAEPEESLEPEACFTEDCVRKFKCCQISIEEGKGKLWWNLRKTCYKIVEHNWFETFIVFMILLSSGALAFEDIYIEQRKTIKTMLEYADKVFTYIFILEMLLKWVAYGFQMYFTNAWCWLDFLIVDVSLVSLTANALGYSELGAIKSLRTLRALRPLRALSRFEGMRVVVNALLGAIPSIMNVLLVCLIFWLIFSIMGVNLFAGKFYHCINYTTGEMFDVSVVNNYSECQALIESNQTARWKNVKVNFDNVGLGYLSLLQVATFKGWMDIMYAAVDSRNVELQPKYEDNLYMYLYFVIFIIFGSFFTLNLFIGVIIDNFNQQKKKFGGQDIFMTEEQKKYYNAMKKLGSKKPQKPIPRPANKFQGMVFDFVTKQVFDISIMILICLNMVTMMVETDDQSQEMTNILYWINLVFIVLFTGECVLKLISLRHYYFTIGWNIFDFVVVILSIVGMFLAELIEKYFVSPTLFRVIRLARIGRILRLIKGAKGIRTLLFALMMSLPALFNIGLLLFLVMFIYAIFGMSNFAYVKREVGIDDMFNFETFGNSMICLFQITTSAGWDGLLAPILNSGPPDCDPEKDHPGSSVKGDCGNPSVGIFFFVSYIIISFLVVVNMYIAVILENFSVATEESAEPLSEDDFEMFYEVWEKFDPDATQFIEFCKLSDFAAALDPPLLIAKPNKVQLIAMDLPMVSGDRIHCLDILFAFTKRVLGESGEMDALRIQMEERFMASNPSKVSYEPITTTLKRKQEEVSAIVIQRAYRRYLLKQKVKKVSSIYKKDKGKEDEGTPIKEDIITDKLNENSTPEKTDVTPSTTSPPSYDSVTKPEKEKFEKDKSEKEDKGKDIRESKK

## COc1cc2c(cc1CN[C@H]1CCCN[C@H]1c1ccccc1)[C@](C)(C(F)(F)F)OCC2
[1]
  Vd: 11 L/kg
[2]
  pIC50: 7.32
[3]
  pIC50: 6.79
Substance-P receptor
  pIC50: > 10.00
  pKi: 9.70
[4]
  clearance: 31.7 mL/min/kg
[5]
  half-life: 3.8 h
Mustela putorius furo [6]; [17]
  ED90: 0.07 mg/kg
[7]
  clearance: 11 mL/min/kg
[8]
  Vd: 7 L/kg
[9]
  half-life: 8.8 h
Gerbillinae [10]
  ED50: 0.043 mg/kg

## COc1ccc(C(C)(F)C(F)(F)F)cc1CN[C@H]1CCCN[C@H]1c1ccccc1 (mixture of isomers)
Substance-P receptor
  pIC50: > 10.00
Gerbillinae [11]; Gerbillinae, sc
  inhibition in vivo at 1 mg/kg: 57%
Gerbillinae [12]; Gerbillinae, sc
  inhibition in vivo at 0.1 mg/kg: 30%

## COc1ccc(C(OC)C(F)(F)F)cc1CN[C@H]1CCCN[C@H]1c1ccccc1 (mixture of isomers)
Substance-P receptor
  pIC50: > 10.00
CYP2D6
  inhibition at 5 µM: 92.9%
Gerbillinae [11]; Gerbillinae, sc
  inhibition in vivo at 1 mg/kg: 67%

## COc1cc2c(cc1CN[C@H]1CCCN[C@H]1c1ccccc1)C(C(F)(F)F)CCC2 (mixture of isomers; 17)
Liver microsomes
  Ratio: 7.35
Substance-P receptor
  pIC50: 9.30
Cytochrome P450 2D6 [13]
  inhibition (INH): 76.5%
Gerbillinae [11]
  inhibition (INH): 77%
Mustela putorius furo [6]
  ED100: 1 mg/kg
Mustela putorius furo [6]; [17]
  ED90: 0.17 mg/kg
Gerbillinae [12]; Gerbillinae, sc
  inhibition in vivo at 0.1 mg/kg: 55%

## COc1cc2c(cc1CN[C@H]1CCCN[C@H]1c1ccccc1)[C@](C)(C(F)(F)F)OCC2.Cl.Cl
[14]
  bioavailability: < 1%

## COc1cc2c(cc1CN[C@H]1CCCN[C@H]1c1ccccc1)C(C)(C(F)(F)F)CCC2 (mixture of isomers; 19)
Liver microsomes
  Ratio: 1.58
Substance-P receptor
  pIC50: 9.68
Gerbillinae [11]
  inhibition (INH): 85%
Gerbillinae [12]
  inhibition (INH): 21%

## COc1cc2c(cc1CN[C@H]1CCCN[C@H]1c1ccccc1)C(C)(C(F)(F)F)OC2 (mixture of isomers; 14)
Substance-P receptor
  pIC50: > 10.00
Cytochrome P450 2D6 [13]
  inhibition (INH): 41.8%
Gerbillinae [11]
  inhibition (INH): 69%
Gerbillinae [12]
  inhibition (INH): 15%

## COc1cc2c(cc1CN[C@H]1CCCN[C@H]1c1ccccc1)[C@@](C)(C(F)(F)F)OCC2
Substance-P receptor
  pIC50: 9.47

## COc1cc2c(cc1CN[C@H]1CCCN[C@H]1c1ccccc1)C(C)(C(F)(F)F)CC2 (mixture of isomers)
Substance-P receptor
  pIC50: > 10.00
Gerbillinae [11]; Gerbillinae, sc
  % inhibition at 1 mg/kg: 80%
Gerbillinae [12]; Gerbillinae, sc
  % inhibition at 0.1 mg/kg: 68%

## COc1ccc(OC(F)(F)F)cc1CN[C@H]1CCCN[C@H]1c1ccccc1
Mustela putorius furo [6]
  ED100: >=0.3 mg kg-1
Mustela putorius furo [6]; [17]
  ED90: 0.09 mg/kg
Gerbillinae [10]
  ED50: 0.28 mg/kg

## COc1cc2c(cc1CN[C@H]1CCCN[C@H]1c1ccccc1)C(C)(C(F)(F)F)CCC2 (mixture of isomers; 21)
Liver microsomes
  Ratio: 1.8
Cytochrome P450 2D6 [15]
  pKi: 6.92
Substance-P receptor
  pIC50: > 10.00
Mustela putorius furo [16]
  inhibition in vivo at 0.1 mg/kg: 97%
Gerbillinae [11]
  inhibition (INH): 91%
Gerbillinae [12]
  inhibition (INH): 86%

## COc1ccc(C(C)C)cc1CN[C@H]1C2CCN(CC2)[C@H]1C(c1ccccc1)c1ccccc1 [EZLOPITANT]
Liver microsomes
  Ratio: 1.8
Cytochrome P450 2D6 [15]
  pKi: 6.38
CYP2D6
  inhibition at 5 µM: 64.1%
Mustela putorius furo [6]; [17]
  ED90: 2.1 mg/kg

## COc1ccc(CC(F)(F)F)cc1CN[C@H]1CCCN[C@H]1c1ccccc1
Liver microsomes
  Ratio: 4.25
Cytochrome P450 2D6 [15]
  pKi: 7.15
Substance-P receptor
  pIC50: 9.05
CYP2D6
  inhibition at 5 µM: 95.6%
Mustela putorius furo [6]
  ED90: < 0.1 mg/kg
  ED100: 0.1 mg/kg
Gerbillinae [10]
  ED50: 0.03 mg/kg

## COc1cc2c(cc1CN[C@H]1CCCN[C@H]1c1ccccc1)C(C(F)(F)F)CCC2 (mixture of isomers; 18)
Substance-P receptor
  pIC50: > 10.00
CYP2D6
  inhibition at 5 µM: 85.4%
